Measured values reported in paper PMC7741178 (Bioorganic & medicinal chemistry, 2020).

Key:
Format in all cases: cell-based
MT-4 cells = assay: Cytotoxicity in MT-4 cells; conditions: CC50 MT-4 cells / IC50 CD4 down-modulation
human CD4 (CD4-YFP) = human CD4 (CD4-YFP) (Homo sapiens, UniProt P01730); assay: CD4 down-modulation in CD4-YFP transfected CHO cells; conditions: for CD4 down-modulation (in words): CD4-YFP CHO cells
Procedure, shortened: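 CHO cells stably expressing human CD4 fused at its C-terminus to YFP were exposed for 24 h at 37 °C to 1:5 serial dilutions of test compound. Cells were washed, fixed in 1% formaldehyde, and read at once by flow cytometry (488 nm laser). YFP MFI was expressed as % of matched untreated cells, after subtracting the background of non-transfected cells. IC50 is the 50% decrease in CD4. Mean ± SD, n = 3.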

HIV-1 NL4.3 (X4) = assay: HIV-1 NL4.3 replication in MT-4 cells; conditions: HIV-1 NL4.3 in MT-4 cells
Procedure, shortened: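 MT-4 cells at 3.75×10^5 cells/mL in RPMI 1640 with 10% FBS and 2 mM L-glutamine were preincubated 15 min with test compound. HIV-1 NL4.3 (30 pg/well) was then added and cells were kept at 37 °C. On day 4, viability was read by MTS/PES at 490 and 700 nm, giving the IC50 for viral replication. Mean ± SD, n = 2 or 3.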

IC50 (human CD4 (CD4-YFP)) [nM]	CD4 down-modulation (in words) (human CD4 (CD4-YFP))	SMILES	therapeutic indices (CC50/IC50 for CD4) (MT-4 cells)	anti-HIV activity (in words) (HIV-1 NL4.3 (X4))
		C=C1CN(S(=O)(=O)c2ccc(C)cc2)CCc2cc(CC(C)C)cc(n2)CCN(S(=O)(=O)c2ccc(C)cc2)C1.Cl [Compound 3k, 13-Isobutyl-6-methylene-4,8-di(p-toluenesulfonyl)-4,8,15-triazabicyclo[9.3.1]pentadeca-1(15),11,13-triene]	exceeding 100	
500		C=C1CN(S(=O)(=O)c2ccc(C)cc2)CCc2cc(CCCC)cc(n2)CCN(S(=O)(=O)c2ccc(C)cc2)C1.Cl [Compound 3j, 13-Butyl-6-methylene-4,8-di(p-toluenesulfonyl)-4,8,15-triazabicyclo[9.3.1]pentadeca-1(15),11,13-triene]	exceeding 100	
	no observable	C=C1CN(S(=O)(=O)c2ccc(C)cc2)Cc2cccc3cc4cccc(c4nc23)CN(S(=O)(=O)c2ccc(C)cc2)C1 [Compound 23, 9-Methylene-7,11,19-7,11-bis(p-toluenesulfonyl)-triazatetracyclo[15.3.1.0^5,20.0^13,18]henicosa-1(21),2,4,13,15,17,19-heptaene]		no observable
	no observable	Cc1ccc(S(=O)(=O)N2CCc3cc(C(C)(C)C)cc(n3)CCN(S(=O)(=O)c3ccc(C)cc3)CC2)cc1 [Compound 16, 12-tert-Butyl-4,7-bis(p-toluenenesulfonyl)-4,7,14-triazabicyclo[8.3.1]tetradeca-1(14),1 0,12-triene]		no observable
